Assay results taken from ChEMBL document CHEMBL1772954, “Antifungal, cytotoxic and SAR studies of a series of N-alkyl, N-aryl and N-alkylphenyl-1,4-pyrrolediones and related compounds” (Bioorg Med Chem, 2011).
Values after ≈ are worked out from the molar mass of the structure shown.

Assays:
MCF7 = test: Cytotoxicity against human MCF7 cells assessed as cell growth after 2 days by sulforhodamine B assay; type: functional; details: MCF7, 48 h
Outline: (§1)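 NCI cell lines were run by the Monks method: cells were plated with compounds from DMSO stocks and incubated 2 days at 37 °C in 5% CO2, in duplicate. Cells were fixed with cold TCA, stained with 0.4% SRB, and the bound dye was solubilized in 10 mM tris-base and read at 515 nm. The zero-day control was subtracted, and GI50 was taken from the curves.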

Nannizzia gypsea = test: Antifungal activity against Microsporum gypseum C 115 2000; type: functional
Outline: (§2)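 Dermatophytes tested by CLSI M38-A2 microdilution in MOPS-buffered RPMI-1640 at pH 7.0. Inoculum 1-5 × 10^3 CFU/mL; compounds 250 to 0.24 µg/ml in twofold steps, final DMSO <1%. Incubated at 28 °C in a moist, dark chamber and read according to control growth. MIC is the lowest concentration with complete inhibition. MFC is the lowest concentration with no growth after duplicate subculture on SDA.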

Candida tropicalis = test: Antifungal activity against Candida tropicalis C 131 2000; type: functional
Outline: (§3)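 CLSI M27-A3 broth microdilution in RPMI-1640 buffered to pH 7.0 with MOPS. Inoculum 1-5 × 10^3 CFU/mL. Compound twofold dilutions from 250 to 0.24 µg/ml, final DMSO <1%. Incubated at 35 °C in a moist, dark chamber and read at 48 h. MIC is the lowest concentration giving total growth inhibition. For MFC, 5 µL from clear wells was plated in duplicate on SDA; MFC is the lowest concentration with no growth.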

Candida albicans = test: Antifungal activity against Candida albicans ATCC 10213; type: functional; outline: as §3
[1] = Cytotoxicity against human erythrocytes assessed as hemolysis by spectrometric analysis; type: cell-based, Erythrocyte
Outline: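 Human heparinized red blood cells were washed in PBS at pH 7.0 and suspended at 4% in sterile 5% glucose. Compounds from DMSO stocks were diluted in 5% glucose to final concentrations of 250 to 0.24 µg/ml and incubated with the cells at 37 °C. Released hemoglobin was read at 540 nm. HC50 is the concentration giving 50% lysis relative to the drug-free value.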

Trichophyton rubrum = test: Antifungal activity against Trichophyton rubrum C 113 2000; type: functional; outline: as §2
SF-268 = test: Cytotoxicity against human SF268 cells assessed as cell growth after 2 days by sulforhodamine B assay; type: functional; details: SF-268, 48 h; outline: as §1
Aspergillus niger = test: Antifungal activity against Aspergillus niger ATCC 9029; type: functional
Outline: (§4)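 Broth microdilution per CLSI M38-A2 in RPMI-1640 with MOPS at pH 7.0. Inoculum 1-5 × 10^3 CFU/mL, with twofold compound dilutions spanning 250-0.24 µg/ml (final DMSO <1%). Plates incubated at 35 °C, moist and dark, and read when the control fungus had grown. MIC is total growth inhibition. MFC comes from subculturing clear wells in duplicate onto SDA.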

Saccharomyces cerevisiae = test: Antifungal activity against Saccharomyces cerevisiae ATCC 9763; type: functional; outline: as §3
[2] = tested on: Trichophyton mentagrophytes; test: Antifungal activity against Trichophyton mentagrophytes ATCC 9972; type: functional; outline: as §2
Aspergillus fumigatus = test: Antifungal activity against Aspergillus fumigatus ATCC 26934; type: functional; outline: as §4
Cryptococcus neoformans = test: Antifungal activity against Cryptococcus neoformans ATCC 32264; type: functional; outline: as §3
Aspergillus flavus = test: Antifungal activity against Aspergillus flavus ATCC 9170; type: functional; outline: as §4
NCI-H460 = test: Cytotoxicity against human H460 cells assessed as cell growth after 2 days by sulforhodamine B assay; type: functional; details: NCI-H460, 48 h; outline: as §1

SMILES	GI50 (MCF7)	MFC (Nannizzia gypsea)	MIC (Nannizzia gypsea)	MIC (Candida tropicalis)	MFC (Candida albicans)	MIC (Candida albicans)	HC50 [1]	MFC (Trichophyton rubrum)	MIC (Trichophyton rubrum)	GI50 (SF-268)	MFC (Aspergillus niger)	MIC (Aspergillus niger)	MFC (Saccharomyces cerevisiae)	MIC (Saccharomyces cerevisiae)	MFC [2]	MIC [2]	MFC (Aspergillus fumigatus)	MIC (Aspergillus fumigatus)	MFC (Cryptococcus neoformans)	MIC (Cryptococcus neoformans)	further results
O=C1C=CC(=O)N1Cc1ccccc1	> 10 µg/mL	7.81 µg/mL (≈ 41.7 µM)	3.9 µg/mL (≈ 20.8 µM)	15.6 µg/mL (≈ 83.5 µM)	7.81 µg/mL (≈ 41.7 µM)	3.9 µg/mL (≈ 20.8 µM)	> 250 µg/mL	7.81 µg/mL (≈ 41.7 µM)	3.9 µg/mL (≈ 20.8 µM)	> 10 µg/mL	62.5 µg/mL (≈ 334 µM)	31.2 µg/mL (≈ 167 µM)	15.6 µg/mL (≈ 83.5 µM)	7.81 µg/mL (≈ 41.7 µM)	7.81 µg/mL (≈ 41.7 µM)	3.9 µg/mL (≈ 20.8 µM)	250 µg/mL (≈ 1340 µM)	125 µg/mL (≈ 668 µM)	15.6 µg/mL (≈ 83.5 µM)	7.81 µg/mL (≈ 41.7 µM)	MFC (Aspergillus flavus): 125 µg/mL (≈ 668 µM); MIC (Aspergillus flavus): 62.5 µg/mL (≈ 334 µM); GI50 (NCI-H460): > 10 µg/mL
Cc1ccc(N2C(=O)C=CC2=O)cc1	> 10 µg/mL	3.9 µg/mL (≈ 20.8 µM)	1.95 µg/mL (≈ 10.4 µM)	15.6 µg/mL (≈ 83.5 µM)	31.2 µg/mL (≈ 167 µM)	15.6 µg/mL (≈ 83.5 µM)	> 250 µg/mL	3.9 µg/mL (≈ 20.8 µM)	1.95 µg/mL (≈ 10.4 µM)	> 10 µg/mL	31.2 µg/mL (≈ 167 µM)	15.6 µg/mL (≈ 83.5 µM)	7.81 µg/mL (≈ 41.7 µM)	3.9 µg/mL (≈ 20.8 µM)	7.81 µg/mL (≈ 41.7 µM)	1.95 µg/mL (≈ 10.4 µM)	62.5 µg/mL (≈ 334 µM)	31.2 µg/mL (≈ 167 µM)	7.81 µg/mL (≈ 41.7 µM)	3.9 µg/mL (≈ 20.8 µM)	MFC (Candida tropicalis): 31.2 µg/mL (≈ 167 µM); MFC (Aspergillus flavus): 15.6 µg/mL (≈ 83.5 µM); MIC (Aspergillus flavus): 15.6 µg/mL (≈ 83.5 µM); GI50 (NCI-H460): > 10 µg/mL
O=C1C=CC(=O)N1c1ccc(F)cc1F	> 10 µg/mL	7.81 µg/mL (≈ 37.3 µM)	3.9 µg/mL (≈ 18.6 µM)	15.6 µg/mL (≈ 74.7 µM)	31.2 µg/mL (≈ 149 µM)	15.6 µg/mL (≈ 74.7 µM)	> 250 µg/mL	7.81 µg/mL (≈ 37.3 µM)	3.9 µg/mL (≈ 18.6 µM)	> 10 µg/mL	31.2 µg/mL (≈ 149 µM)	15.6 µg/mL (≈ 74.7 µM)	15.6 µg/mL (≈ 74.7 µM)	7.81 µg/mL (≈ 37.3 µM)	7.81 µg/mL (≈ 37.3 µM)	3.9 µg/mL (≈ 18.6 µM)	31.2 µg/mL (≈ 149 µM)	31.2 µg/mL (≈ 149 µM)	7.81 µg/mL (≈ 37.3 µM)	7.81 µg/mL (≈ 37.3 µM)	MFC (Candida tropicalis): 31.2 µg/mL (≈ 149 µM); MFC (Aspergillus flavus): 62.5 µg/mL (≈ 299 µM); MIC (Aspergillus flavus): 62.5 µg/mL (≈ 299 µM); GI50 (NCI-H460): > 10 µg/mL
CC1=CC(=O)N(c2ccccc2)C1=O	> 10 µg/mL	15.6 µg/mL (≈ 83.5 µM)	7.81 µg/mL (≈ 41.7 µM)	62.5 µg/mL (≈ 334 µM)	125 µg/mL (≈ 668 µM)	62.5 µg/mL (≈ 334 µM)	> 250 µg/mL	15.6 µg/mL (≈ 83.5 µM)	7.81 µg/mL (≈ 41.7 µM)	> 10 µg/mL	250 µg/mL (≈ 1340 µM)	125 µg/mL (≈ 668 µM)	125 µg/mL (≈ 668 µM)	31.2 µg/mL (≈ 167 µM)	62.5 µg/mL (≈ 334 µM)	31.2 µg/mL (≈ 167 µM)	62.5 µg/mL (≈ 334 µM)	31.2 µg/mL (≈ 167 µM)	62.5 µg/mL (≈ 334 µM)	31.2 µg/mL (≈ 167 µM)	MFC (Candida tropicalis): 125 µg/mL (≈ 668 µM); MFC (Aspergillus flavus): 125 µg/mL (≈ 668 µM); MIC (Aspergillus flavus): 62.5 µg/mL (≈ 334 µM); GI50 (NCI-H460): > 10 µg/mL
O=C1C(Cl)=C(Cl)C(=O)N1CCc1ccccc1	> 10 µg/mL	31.2 µg/mL (≈ 116 µM)	15.6 µg/mL (≈ 57.9 µM)	15.6 µg/mL (≈ 57.9 µM)	15.6 µg/mL (≈ 57.9 µM)	7.81 µg/mL (≈ 28.9 µM)	> 250 µg/mL	7.81 µg/mL (≈ 28.9 µM)	3.9 µg/mL (≈ 14.4 µM)	> 10 µg/mL	31.2 µg/mL (≈ 116 µM)	15.6 µg/mL (≈ 57.9 µM)	7.81 µg/mL (≈ 28.9 µM)	3.9 µg/mL (≈ 14.4 µM)	15.6 µg/mL (≈ 57.9 µM)	7.81 µg/mL (≈ 28.9 µM)	15.6 µg/mL (≈ 57.9 µM)	15.6 µg/mL (≈ 57.9 µM)	7.81 µg/mL (≈ 28.9 µM)	7.81 µg/mL (≈ 28.9 µM)	MFC (Candida tropicalis): 31.2 µg/mL (≈ 116 µM); MFC (Aspergillus flavus): 15.6 µg/mL (≈ 57.9 µM); MIC (Aspergillus flavus): 15.6 µg/mL (≈ 57.9 µM); GI50 (NCI-H460): > 10 µg/mL
O=C1C=CC(=O)N1CCCCc1ccccc1	> 10 µg/mL	1.95 µg/mL (≈ 8.5 µM)	0.97 µg/mL (≈ 4.23 µM)	7.81 µg/mL (≈ 34.1 µM)	7.81 µg/mL (≈ 34.1 µM)	3.9 µg/mL (≈ 17 µM)	> 250 µg/mL	0.97 µg/mL (≈ 4.23 µM)	0.48 µg/mL (≈ 2.09 µM)	> 10 µg/mL	7.81 µg/mL (≈ 34.1 µM)	7.81 µg/mL (≈ 34.1 µM)	1.95 µg/mL (≈ 8.5 µM)	0.97 µg/mL (≈ 4.23 µM)	7.81 µg/mL (≈ 34.1 µM)	3.9 µg/mL (≈ 17 µM)	31.2 µg/mL (≈ 136 µM)	15.6 µg/mL (≈ 68.2 µM)	31.2 µg/mL (≈ 136 µM)	15.6 µg/mL (≈ 68.2 µM)	MFC (Candida tropicalis): 15.6 µg/mL (≈ 68.2 µM); MFC (Aspergillus flavus): 15.6 µg/mL (≈ 68.2 µM); MIC (Aspergillus flavus): 7.81 µg/mL (≈ 34.1 µM); GI50 (NCI-H460): > 10 µg/mL
